Laboratory results published in publication PMC6525002 (Cancer Management and Research, 2019).
Values joined by “and” are separate entries in the source; they are usually repeats but may differ in a detail not shown here. Identical values can stand only once.

Tests used:
[1] = system: EGFR phosphorylation; conditions: in vivo, preclinical; cited from earlier work
[2] = system: EGFR; conditions: read-out: half maximal inhibitory concentration on EGFR; in vitro; cited from earlier work
[3] = system: patients; assay: Ongoing study exploring higher simotinib doses; format: in vivo, human; conditions: 800 mg, 3 patients
[4] = system: other investigated kinases; conditions: in vitro; cited from earlier work
[5] = 12 healthy volunteers, cited from earlier work
[6] = Phase Ib pharmacokinetics, multi-dosing; format: in vivo, human
Method in brief: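 Oral test compound, flat doses twice daily for 28 days. Plasma sampled before the first daily dose on Days 8, 9, 10, 22 and 29. On Day 15, sampling ran 0.05 h predose and 0.5, 1, 1.5, 2, 4, 6, 8, 10 and 12 h post-dose. Assay by LC-MS with multiple reaction monitoring, LLOQ 1 ng/mL. Parameters were calculated from individual concentration-time profiles.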

[7] = system: advanced NSCLC with EGFR gene mutations; assay: Phase Ib clinical antitumor activity; format: in vivo, human
[8] = Phase Ib pharmacokinetics, single dose; format: in vivo, human
Method in brief: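 Blood collected on Day 1 at 0.05 h before the first oral dose and 0.5, 1, 1.5, 2, 4, 6, 8, 10, 12 and 24 h after. Test compound quantified by LC-MS using multiple reaction monitoring, LLOQ 1 ng/mL. Cmax, AUC, CL, t1/2 and related parameters were derived from individual concentration-time profiles and summarised descriptively.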

[9] = multi-dosing 100 mg twice daily, N=2
[10] = multi-dosing 100 mg twice daily, N=2, mean±SD
[11] = multi-dosing 200 mg twice daily, N=3, mean±SD
[12] = multi-dosing 300 mg twice daily, N=3, mean±SD
[13] = multi-dosing 400 mg twice daily, N=15, mean±SD
[14] = multi-dosing 500 mg twice daily, N=12, mean±SD
[15] = multi-dosing 650 mg twice daily, N=6, mean±SD
[16] = single dose 100 mg, N=2, mean ± SD
[17] = single dose 200 mg, N=3, mean ± SD
[18] = single dose 300 mg, N=3, mean ± SD
[19] = single dose 400 mg, N=15, mean ± SD
[20] = single dose 500 mg, N=12, mean ± SD
[21] = single dose 650 mg, N=6, mean ± SD

simotinib
antitumor activity in nude xenograft model [1]: inhibiting EGFR phosphorylation
IC50 [2]: 19.9 nM
bradycardia [3]: 1 patient
decreased blood pressure of <90/60 mmHg [3]: occurred in all patients
dose reduction due to cardiovascular events [3]: 1 patient
activity on other investigated kinases [4]: no significant activity
average clearance (CL) T1/2 ([5]; dose range 25–500 mg): 8 to 12 h
tolerability ([5]; phase Ia): well tolerated
T1/2, range over doses ([6]; 200–650 mg doses): 8 to 13 h
AUC0-∞ [6, 9]: 956.9 ng·h/mL
CL [6, 9]: 148.5 L/h
T1/2 [6, 9]: 6.2 h
Tmax [6, 9]: 1.0(0–2.0) h
Vd [6, 9]: 1323.3 L
AUC0-last [6, 10]: 920.4 ± 349.2 ng·h/mL
Cavg [6, 10]: 76.7 ± 29.1 ng/mL
Cmax [6, 10]: 130.3 ± 70.3 ng/mL
Cmin [6, 10]: 54.5 ± 32.1 ng/mL
Tmax ([6]; multi-dosing 200 mg twice daily, N=3): 4.0 (2.0–4.0) h
AUC0-last [6, 11]: 3,940.9±2,689.0 ng•hr/mL
AUC0-∞ [6, 11]: 6,571.6±3,241.2 ng•hr/mL
CL [6, 11]: 66.1 ± 45.1 L/h
Cavg [6, 11]: 328.4 ± 224.1 ng/mL
Cmax [6, 11]: 447.0 ± 258.8 ng/mL
Cmin [6, 11]: 207.0 ± 152.7 ng/mL
T1/2 [6, 11]: 9.6 ± 4.2 h
Vd [6, 11]: 1,050.0±1,020.6 L
Tmax ([6]; multi-dosing 300 mg twice daily, N=3): 1.5 (1.0–2.0) h
AUC0-last [6, 12]: 6,013.9±3,058.1 ng•hr/mL
AUC0-∞ [6, 12]: 9,728.6±1,648.2 ng•hr/mL
CL [6, 12]: 57.3 ± 29.1 L/h
Cavg [6, 12]: 501.2 ± 254.8 ng/mL
Cmax [6, 12]: 1,519.0±1,132.8 ng/mL
Cmin [6, 12]: 288.0 ± 117.4 ng/mL
T1/2 [6, 12]: 10.4 ± 7.8 h
Vd [6, 12]: 1,019.6±1,077.5 L
Tmax ([6]; multi-dosing 400 mg twice daily, N=15): 2.0 (0–8.0) h
AUC0-last [6, 13]: 5,245.7±2,194.4 ng•hr/mL
AUC0-∞ [6, 13]: 10,577.7±5,867.6 ng•hr/mL
CL [6, 13]: 99.5 ± 70.4 L/h
Cavg [6, 13]: 437.1 ± 182.9 ng/mL
Cmax [6, 13]: 767.9 ± 338.1 ng/mL
Cmin [6, 13]: 251.6 ± 127.0 ng/mL
T1/2 [6, 13]: 13.0 ± 11.8 h
Vd [6, 13]: 2,000.6±3,169.6 L
Tmax ([6]; multi-dosing 500 mg twice daily, N=12): 1.8 (1.0–6.0) h
AUC0-last [6, 14]: 7,819.8±1,942.3 ng•hr/mL
AUC0-∞ [6, 14]: 12,780.6±3,894.7 ng•hr/mL
CL [6, 14]: 67.7 ± 17.2 L/h
Cavg [6, 14]: 651.6 ± 161.9 ng/mL
Cmax [6, 14]: 1,396.0±534.8 ng/mL
Cmin [6, 14]: 378.3 ± 132.0 ng/mL
T1/2 [6, 14]: 8.4 ± 2.8 h
Vd [6, 14]: 811.3 ± 326.9 L
Tmax ([6]; multi-dosing 650 mg twice daily, N=6): 2.0 (1.5–8) h
AUC0-last [6, 15]: 4,615.7±1,599.7 ng•hr/mL
AUC0-∞ [6, 15]: 8,193.3±3,211.2 ng•hr/mL
CL [6, 15]: 156.3 ± 55.6 L/h
Cavg [6, 15]: 384.6 ± 133.3 ng/mL
Cmax [6, 15]: 650.8 ± 234.7 ng/mL
Cmin [6, 15]: 214.3 ± 84.8 ng/mL
T1/2 [6, 15]: 9.2 ± 1.9 h
Vd [6, 15]: 2,021.8±635.7 L
time to maximum concentration, range over doses ([6]; multiple dosing, 300, 400, 500, and 650 mg doses): 1.5 to 2.0 h
deaths during the whole study ([7]; 100 mg group): 2 deaths
deaths during the whole study ([7]; 200 mg group): 3 deaths
deaths during the whole study ([7]; 300 mg group): 1 deaths
deaths during the whole study ([7]; 400 mg group): 1 deaths
partial response in patients with brain metastases ([7]; 500 mg, 12 patients): 16.7% and 16%
partial response in patients with brain metastases ([7]; 650 mg, 6 patients): 50%
stable disease as best response ([7]; 41 patients, RECIST 1.1): 46.3%
deaths during the whole study (treatment phase and follow-up period) ([7]; all doses): 7 deaths
survival rate at 1-year ([7]; all doses): 88.2%
median PFS ([7]; all doses, Kaplan–Meier, 95%CI 4.7, 12.1): 9.9 months
median OS ([7]; all doses, Kaplan–Meier, 95%CI 12.3, 22.5): 14.6 months
patients with brain metastases who achieved partial response on these metastases ([7]; of the 18 patients with brain metastases): 5 patients
bioavailability ([8]; orally administered): good bioavailability
Tmax ([8]; single dose 100 mg, N=2): 1.8 (1.5–2.0) h
AUC0-last [8, 16]: 405.6 ± 94.8 ng·h/mL
AUC0-∞ [8, 16]: 466.2 ± 129.9 ng·h/mL
CL [8, 16]: 223.1 ± 62.2 L/h
Cmax [8, 16]: 56.5 ± 18.2 ng/mL
T1/2 [8, 16]: 5.3 ± 0.3 h
Vd [8, 16]: 1,704.0±385.8 L
Tmax ([8]; single dose 200 mg, N=3): 2.0 (2.0–2.0) h
AUC0-last [8, 17]: 2,339.6±479.9 ng•hr/mL
AUC0-∞ [8, 17]: 2,955.0±564.0 ng•hr/mL
CL [8, 17]: 68.9 ± 13.2 L/h
Cmax [8, 17]: 333.0 ± 35.4 ng/mL
T1/2 [8, 17]: 12.2 ± 3.5 h
Vd [8, 17]: 1,250.1±579.7 L
Tmax ([8]; single dose 300 mg, N=3): 1.5 (1.5–2.0) h
AUC0-last [8, 18]: 2,814.0±764.5 ng•hr/mL
AUC0-∞ [8, 18]: 3,243.8±776.1 ng•hr/mL
CL [8, 18]: 95.2 ± 22.8 L/h
Cmax [8, 18]: 552.5 ± 388.2 ng/mL
T1/2 [8, 18]: 9.2 ± 1.0 h
Vd [8, 18]: 1,286.1±438.6 L
Tmax ([8]; single dose 400 mg, N=15): 2.0 (1.0–8.0) h
AUC0-last [8, 19]: 3,581.9±1,868.5 ng•hr/mL
AUC0-∞ [8, 19]: 4,962.1±3,141.7 ng•hr/mL
CL [8, 19]: 127.4 ± 117.6 L/h
Cmax [8, 19]: 566.4 ± 372.0 ng/mL
T1/2 [8, 19]: 13.3 ± 6.3 h
Vd [8, 19]: 2,097.2±1,506.8 L
Tmax ([8]; single dose 500 mg, N=12): 1.8 (0.5–4.0) h
AUC0-last [8, 20]: 3,791.0±2,741.1 ng•hr/mL
AUC0-∞ [8, 20]: 6,483.8±5,008.4 ng•hr/mL
CL [8, 20]: 200.5 ± 300.1 L/h
Cmax [8, 20]: 514.5 ± 316.4 ng/mL
T1/2 [8, 20]: 28.0 ± 33.8 h
Vd [8, 20]: 7,166.6±12,246.1 L
Tmax ([8]; single dose 650 mg, N=6): 2.0 (1.0–6.0) h
AUC0-last [8, 21]: 4,652.1±3,442.1 ng•hr/mL
AUC0-∞ [8, 21]: 7,648.4±3,028.7 ng•hr/mL
CL [8, 21]: 97.7 ± 39.2 L/h
Cmax [8, 21]: 828.5 ± 849.0 ng/mL
T1/2 [8, 21]: 29.7 ± 32.2 h
Vd [8, 21]: 3,873.8±3,378.1 L
time to Cmax, range over doses ([8]; single dose, all doses): 1.5 to 2.0 h
